Nine molecules from ChEMBL document CHEMBL1145412, “Impact of the 3,6,9-trioxadecyloxy group on desazadesferrithiocin analogue iron clearance and organ distribution” (J Med Chem, 2007) can be followed below.

Molecules are shown by their SMILES.

Series [1] has as its system Sapajus apella. Description: Iron-clearing efficiency in iron-loaded Cebus apella assessed as excretion in stool at 75 umol/kg, po relative to control. In kind it is functional. In a few lines:
(§1)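 Iron-loaded Cebus apella monkeys given the chelator orally, prepared as for rats except some solubilized in 40% Cremophor RH-40/water. Feces and urine collected at 24 h intervals from 4 d before to 5 d after dosing; iron by flame AAS. Efficiency = (2-day post-drug iron output minus 4-day pre-drug mean) / theoretical 2:1 output, %. Stool/urine split given. Mean ± SEM.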

For series [2], the system named is Rattus norvegicus. Description: Iron clearance in non-iron overloaded Sprague-Dawley rat at 300 umol/kg, po at 3 hrs. It is filed as functional. In a few lines:
(§2)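 Male Sprague-Dawley rats (400-450 g) with bile-duct cannulation and no iron overload, given a single oral 300 µmol/kg dose. Bile collected at 3 h intervals for up to 48 h. Iron measured by flame atomic absorption and reported as µg iron per kg body weight at each interval.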

Series [3] relates to Rattus norvegicus. As to the kind of experiment: Iron-clearing efficiency in non-iron overloaded Sprague-Dawley rat assessed as excretion in bile at 300 umol/kg, po relative to control. In kind it is functional. Summed up:
(§3)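 Male Sprague-Dawley rats (400-450 g), bile-duct cannulated and not iron overloaded, given one oral 300 µmol/kg dose. Given in water, as monosodium salt (1 equiv NaOH) or in 40% Cremophor. Bile collected every 3 h for up to 48 h and urine every 24 h; iron by flame AAS. Efficiency = (treated minus control iron excretion) / theoretical 2:1 output, %; bile/urine split given.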

Series [4] has as its system Rattus norvegicus. As to the kind of experiment: Iron-clearing efficiency in non-iron overloaded Sprague-Dawley rat assessed as excretion in urine at 300 umol/kg, po relative to control. In kind it is functional. In a few lines:
as §3

For series [5], the system named is Sapajus apella. As to the kind of experiment: Iron-clearing efficiency in iron-loaded Cebus apella assessed as excretion in urine at 75 umol/kg, po relative to control. In kind it is functional. Summed up:
as §1

For series [6], the system named is Rattus norvegicus. Description: Iron clearing efficiency in non-iron overloaded Sprague-Dawley rat at 300 umol/kg, po in presence of 250 mg/kg/dose sodium benzoate. It is filed as functional. In a few lines: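 Bile-duct-cannulated rats given the chelator orally at 300 µmol/kg. Sodium benzoate in distilled water, 250 mg/kg/dose sc, given 0.5 h before the chelator and then hourly for five more doses. Iron in bile and urine measured by flame AAS. Efficiency = (treated minus control iron excretion) / theoretical output for a 2:1 complex, as percent.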

Series [7] deals with Kidney. As to the kind of experiment: Distribution in kidney in non-iron overloaded Sprague-Dawley rat at 300 umol/kg, sc after 0.5 hrs. It is filed as ADME, organism-based. The following applies: in vivo. In a few lines:
(§4)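 Tissue distribution: rats dosed once sc at 300 µmol/kg. Plasma, kidney, liver, heart and pancreas sampled at 0.5, 1, 2 and 4 h. Plasma chelator reported in µM and tissue levels as nmol compound per g wet weight. n = 3 per time point.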

Series [8] concerns Kidney. As to the kind of experiment: Distribution in kidney in non-iron overloaded Sprague-Dawley rat at 300 umol/kg, sc after 1 hr. It is filed as ADME, organism-based. The following applies: in vivo. Summed up: as §4
Series [9] has as its system Kidney. Description: Distribution in kidney in non-iron overloaded Sprague-Dawley rat at 300 umol/kg, sc after 2 hrs. In kind it is ADME, organism-based. As to conditions: in vivo. Summed up:
as §4

The subject of series [10] is Kidney. Description: Distribution in kidney in non-iron overloaded Sprague-Dawley rat at 300 umol/kg, sc after 4 hrs. In kind it is ADME, organism-based. As to conditions: in vivo. Summed up:
as §4

Series [11] has as its system Liver. As to the kind of experiment: Distribution in liver in non-iron overloaded Sprague-Dawley rat at 300 umol/kg, sc after 0.5 hrs. The following applies: in vivo. In kind it is ADME, organism-based. Summed up:
as §4

Series [12] has as its system Liver. As to the kind of experiment: Distribution in liver in non-iron overloaded Sprague-Dawley rat at 300 umol/kg, sc after 1 hr. As to conditions: in vivo. In kind it is ADME, organism-based. Summed up:
as §4

Series [13] in a line: Distribution in plasma in non-iron overloaded Sprague-Dawley rat at 300 umol/kg, sc after 0.5 hrs. It is filed as ADME, organism-based. In a few lines: as §4
The test system of series [14] is Plasma. Description: Distribution in plasma in non-iron overloaded Sprague-Dawley rat assessed as decrease in concentration at 300 umol/kg, sc after 1 hr. In kind it is ADME, organism-based. On the set-up: scale not given: the % may be the effect or the level left. The following applies: in vivo. In a few lines:
as §4

Series [15] relates to Plasma. As to the kind of experiment: Distribution in plasma in non-iron overloaded Sprague-Dawley rat assessed as decrease in concentration at 300 umol/kg, sc after 2 hrs. In kind it is ADME, organism-based. On the set-up: scale not given: the % may be the effect or the level left. The following applies: in vivo. In a few lines:
as §4

Series [16] relates to Plasma. As to the kind of experiment: Distribution in plasma in non-iron overloaded Sprague-Dawley rat assessed as decrease in concentration at 300 umol/kg, sc after 4 hrs. In kind it is ADME, organism-based. On the set-up: scale not given: the % may be the effect or the level left. The following applies: in vivo. Summed up: as §4
Series [17] in a line: Distribution in pancreas per wet weight in non-iron overloaded Sprague-Dawley rat at 300 umol/kg, sc after 2 hrs. The following applies: in vivo.
A short description of series [18]: Ratio of iron clearing efficiency in iron-overloaded Cebus apella to non-iron-overloaded Sprague-Dawley rat. In kind it is functional. Summed up: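 Performance ratio = mean ICE in iron-overloaded primates divided by mean ICE in non-overloaded rats.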
In series [19] the test system is Rattus norvegicus. Description: Iron-clearing efficiency in non-iron overloaded Sprague-Dawley rat at 300 umol/kg, po after 48 hrs relative to control. It is filed as functional. In a few lines:
as §3

The subject of series [20] is Rattus norvegicus. As to the kind of experiment: Iron-clearing efficiency in non-iron overloaded Sprague-Dawley rat assessed as excretion in bile at 300 umol/kg, po after 48 hrs relative to control. In kind it is functional. Summed up: as §3
Series [21] deals with Rattus norvegicus. Description: Iron-clearing efficiency in non-iron overloaded Sprague-Dawley rat assessed as excretion in urine after 48 hrs at 300 umol/kg, po relative to control. In kind it is functional. Summed up:
as §3

For series [22], the system named is Rattus norvegicus. Description: Iron-clearing efficiency in non-iron overloaded Sprague-Dawley rat at 300 umol/kg, po relative to control. It is filed as functional. Summed up:
as §3

Series [23] in a line: Partition coefficient, log P in TRIS buffer at pH 7.4. In kind it is physicochemical. In a few lines: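 Shake-flask direct method in TRIS buffer, pH 7.4. Reported as log of the fraction in the octanol layer (log Papp).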
Series [24] has as its system Sapajus apella. Description: Iron-clearing efficiency in iron-loaded Cebus apella at 75 umol/kg, po relative to control. It is filed as functional. In a few lines: as §1
The subject of series [25] is Rattus norvegicus. Description: Iron clearance in non-iron overloaded Sprague-Dawley rat at 300 umol/kg, po at 6 hrs. It is filed as functional. In a few lines:
as §2

Regarding `COCCOCCOCCOc1ccc(C2=N[C@@](C)(C(=O)O)CS2)c(O)c1`, the Activity amounted to 96% in the series with Sapajus apella [1]; 183 µg/kg in the series with Rattus norvegicus [2]; 90% in the series with Rattus norvegicus [3]; 10% in the series on Rattus norvegicus [4]; 4% in the series with Sapajus apella [5]; 8.8% in the series with Rattus norvegicus [6]. Also, the Activity with Plasma [14] is recorded as 28%; with Plasma [15], 92%; with Plasma [16], 97%. In addition, the Drug uptake is 368 nmol/g with Kidney [7]; 252 nmol/g with Kidney [8]; 41 nmol/g with Kidney [9]; 34 nmol/g in the series on Kidney [10]; 339 nmol/g with Liver [11]; 315 nmol/g in the series with Liver [12]. In addition, the Drug uptake in [17] is on record as 30 nmol/g. In addition, in series [13], the concentration at 0.5 h was 194 µM.
On to `COc1cccc(C2=N[C@@](C)(C(=O)[O-])CS2)c1O.[Na+]`, for which the Activity in the series on Sapajus apella [1] is on record as 91%; with Rattus norvegicus [19] it was 12.4%; in the series on Rattus norvegicus [20], 99%; in the series on Rattus norvegicus [21], 1%; in the series with Sapajus apella [5], 9%. For the same molecule, the Ratio in series [18] was found to be 1.8.
On to `COCCOCCOCCOc1ccc(O)c(C2=N[C@@](C)(C(=O)[O-])CS2)c1.[Na+]`, for which the Activity in the series on Sapajus apella [1] worked out at 56%; in the series with Rattus norvegicus [2] it was 388 µg/kg; in the series with Rattus norvegicus [22], 8%; with Rattus norvegicus [3], 98%; in the series on Rattus norvegicus [4], 2%; in the series with Sapajus apella [24] it was 8.1%. Besides, the Activity came to 44% in the series on Sapajus apella [5], 39% in the series with Plasma [14], 54% with Plasma [15] and 82% in the series on Plasma [16]. For the same molecule, the Ratio in series [18] turned out to be 1. The logD in [23] was -1.27. Moreover, the Drug uptake in the series with Kidney [7] was 643 nmol/g; in the series with Kidney [8], 435 nmol/g; with Kidney [9] it was 321 nmol/g; with Kidney [10] it was 116 nmol/g; with Liver [11], 483 nmol/g; with Liver [12], 315 nmol/g. The molecule further had a Drug uptake in series [17] of 30 nmol/g. Also, the concentration at 0.5 h in [13] was 324 µM.
On to `COc1ccc(C2=N[C@@](C)(C(=O)[O-])CS2)c(O)c1.[Na+]`, for which the Activity in the series with Sapajus apella [1] is given as 91%; in the series on Rattus norvegicus [3], 98%; in the series with Rattus norvegicus [4], 2%; in the series on Sapajus apella [5], 9%.
In the case of `C[C@]1(C(=O)[O-])CSC(c2ccc(O)cc2O)=N1.[Na+]` [DEFERITRIN SODIUM], the Activity stood at 88% in the series with Sapajus apella [1]; 68 µg/kg in the series on Rattus norvegicus [2]; 100% in the series on Rattus norvegicus [3]; 0% in the series with Rattus norvegicus [4]; 12% with Sapajus apella [5]; 12% in the series with Rattus norvegicus [6]. Moreover, the Drug uptake with Kidney [8] was 179 nmol/g; with Kidney [10] it was 27 nmol/g.
In the case of `C[C@]1(C(=O)[O-])CSC(c2cc(O)ccc2O)=N1.[Na+]`, the Activity with Sapajus apella [1] was found to be 88%; in the series on Rattus norvegicus [3], 99%; with Rattus norvegicus [4], 1%; in the series on Sapajus apella [5] it was 12%. In addition, the Ratio in [18] came to 12.6.
For `C[C@]1(C(=O)[O-])CSC(c2cccc(O)c2O)=N1.[Na+]`, the Activity in the series with Sapajus apella [1] is given as 83%; in the series on Rattus norvegicus [22] it was 4.6%; with Rattus norvegicus [3], 98%; in the series with Rattus norvegicus [4] it was 2%; with Sapajus apella [5], 17%. Besides, the Ratio in series [18] came to 5.
Regarding `COc1ccc(O)c(C2=N[C@@](C)(C(=O)[O-])CS2)c1.[Na+]`, the Activity in the series on Sapajus apella [1] is reported as 94%; with Rattus norvegicus [3] it was 95%; in the series with Rattus norvegicus [4], 5%; with Sapajus apella [5] it was 6%. Also, the Ratio in series [18] is 3.
As for `COCCOCCOCCOc1cccc(C2=N[C@@](C)(C(=O)[O-])CS2)c1O.[Na+]`, the Activity in the series with Sapajus apella [1] is 72%; in the series on Rattus norvegicus [25], 287 µg/kg; in the series on Rattus norvegicus [19], 10.6%; in the series on Rattus norvegicus [20], 95%; in the series on Rattus norvegicus [21], 5%; in the series with Sapajus apella [24], 24.5%. Besides, the Activity with Sapajus apella [5] was 28%; in the series on Plasma [14] it was 26%; in the series with Plasma [15], 61%; in the series on Plasma [16] it was 79%. Further, the Ratio in series [18] worked out at 2.3. Also, the logD in series [23] was -1.22. Moreover, the Drug uptake with Kidney [7] was found to be 280 nmol/g; in the series on Kidney [8], 259 nmol/g; with Kidney [9], 145 nmol/g; in the series with Kidney [10], 90 nmol/g; in the series on Liver [11], 242 nmol/g; in the series on Liver [12], 318 nmol/g. In series [17], this molecule had a Drug uptake of 16 nmol/g. The molecule further yielded a concentration at 0.5 h in series [13] of 62 µM.

For orientation: logD means the decadic logarithm of the distribution of all forms, ionised or not, between an organic phase and buffer at a given pH.
